Measured values as given in ChEMBL document CHEMBL1146809, “(+)-3-[2-(Benzo[b]thiophen-2-yl)-2-oxoethyl]-1-azabicyclo[2.2.2]octane as potent agonists for the alpha7 nicotinic acetylcholine receptor” (Bioorg Med Chem Lett, 2004).

What was measured:
[1] = molecular target: T1, Neuronal acetylcholine receptor subunit alpha-7 (Rattus norvegicus, UniProt Q05941); test: Alpha 7 nicotinic acetylcholine receptor binding activity in PC12 cells; format: cell-based, PC-12
[2] = molecular target: T1, Neuronal acetylcholine receptor subunit alpha-7; test: Binding affinities for the alpha 7 nicotinic acetylcholine receptor was determined in PC12 cells; format: cell-based, PC-12
[3] = Cmax wa determined in rat plasma at 30 mg/kg after po administration; format: ADME, organism-based; parameters: dose 30 mg/kg, route oral
Outline: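 Rats were dosed orally at 30 mg/kg. The read-out was the peak plasma concentration (Cmax), reported in ng/mL.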

T1 sequence (Q05941 whole entry): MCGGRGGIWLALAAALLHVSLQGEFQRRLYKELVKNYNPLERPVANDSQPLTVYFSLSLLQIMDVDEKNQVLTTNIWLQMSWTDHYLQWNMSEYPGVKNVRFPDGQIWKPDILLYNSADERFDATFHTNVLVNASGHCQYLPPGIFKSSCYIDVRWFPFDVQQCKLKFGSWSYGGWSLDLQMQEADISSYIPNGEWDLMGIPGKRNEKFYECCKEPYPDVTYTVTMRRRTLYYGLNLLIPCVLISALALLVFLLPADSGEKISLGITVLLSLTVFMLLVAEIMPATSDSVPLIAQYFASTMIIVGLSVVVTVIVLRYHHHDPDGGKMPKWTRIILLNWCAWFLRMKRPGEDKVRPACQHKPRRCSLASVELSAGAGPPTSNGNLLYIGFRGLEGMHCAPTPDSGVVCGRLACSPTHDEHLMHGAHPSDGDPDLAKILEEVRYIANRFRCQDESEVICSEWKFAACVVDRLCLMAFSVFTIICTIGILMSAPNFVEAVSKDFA

Compound	IC50 [1]	IC50 [2]	Cmax [3]
c1ccc2sc(CO[C@H]3CN4CCC3CC4)cc2c1	515 nM		
c1ccc2sc(CC3CN4CCC3CC4)cc2c1 (configuration not stated)	110 nM		
O=C(c1cc2ccccc2s1)C1CN2CCC1CC2 (configuration not stated)	950 nM		
c1ccc2sc(CCCC3CN4CCC3CC4)cc2c1 (configuration not stated)	370 nM		
c1ccc2sc(CO[C@@H]3CN4CCC3CC4)cc2c1	26 nM		
c1ccc2cc(COC3CN4CCC3CC4)ccc2c1 (configuration not stated)		150 nM	
c1ccc2c(COC3CN4CCC3CC4)cccc2c1 (configuration not stated)		730 nM	
COc1ccc(Cc2cccnc2-c2cccnc2)c(OC)c1	760 nM		
c1ccc2sc(COC3CN4CCC3CC4)cc2c1 (configuration not stated)	59 nM		
c1ccc2sc(CCC3CN4CCC3CC4)cc2c1 (single isomer, unassigned; (+))	65 nM		
O=C(CC1CN2CCC1CC2)c1cc2ccccc2s1 (single isomer, unassigned; (+))	130 nM		
O=C(CC1CN2CCC1CC2)c1cc2ccccc2s1 (single isomer, unassigned; (-))	170 nM		
O=C(CC1CN2CCC1CC2)c1cc2ccccc2s1 (stereo in doubt; 15b)	150 nM		270 ng/mL
c1ccc2sc(CCC3CN4CCC3CC4)cc2c1 (stereo in doubt; 16b)	23 nM		450 ng/mL
c1ccc2sc(CCC3CN4CCC3CC4)cc2c1 (stereo in doubt; (-)-16b)	220 nM		
